Experimental data published in PMC2755535 (Archives of toxicology, 2009).

Legend:
[1] = system: peroxisomal acyl Co-A oxidase (AOX); test: Peroxisomal acyl Co-A oxidase activity in liver homogenates; type: in vivo, female Sprague-Dawley rats; conditions: for AOX activity in liver, change versus control (significance): Figure 3; for Increase of peroxisomal AOX activity in liver compared to control: oral 21 days, N-EtFOSE increase p = 0.35
[2] = system: reduced to oxidized glutathione; test: Total and oxidized glutathione; type: in vivo, female Sprague-Dawley rats; conditions: data not shown
In short: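 Female Sprague-Dawley rats were gavaged for 21 days (5 days/week) with test compound at 5.0 mg/kg in corn oil (n=9), vehicle (n=9), or a reference peroxisome proliferator at 7.5 mg/kg/day (n=8), then killed by CO2. Liver and uterus aliquots were homogenized immediately in 5% 5-sulfosalicylic acid. Total and oxidized glutathione were measured by enzymatic recycling, and the GSH:GSSG ratio was derived.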

[3] = type: in vivo, female Sprague-Dawley rats; conditions: oral 21 days, N-EtFOSE 5.0 mg/kg or ciprofibrate 7.5 mg/kg/day
total SOD = test: Total SOD activity in liver and uterus; type: in vivo, female Sprague-Dawley rats; conditions: Figure 4
GPx-1 = GPx-1 activity; type: in vivo, female Sprague-Dawley rats; conditions: Figure 6
In short: (§1)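 Rats were dosed orally for 21 days (5 days/week) with test compound at 5.0 mg/kg/day in corn oil, with vehicle, or with a positive control. Liver and uterus homogenates were assayed in a coupled glutathione reductase/NADPH system, reading NADPH decrease at 340 nm. H2O2 was the substrate for GPx-1 and cumene hydroperoxide for total GPx. Results are milliunits/mg Lowry protein, analysed by ANOVA and Dunnett's test (p<0.05).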

[4] = system: Thiobarbituric acid reactive substances (TBARS); test: TBARS in whole liver homogenate; type: in vivo, female Sprague-Dawley rats; conditions: data not shown
In short: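 Female Sprague-Dawley rats were gavaged once daily, 5 days/week for 21 days. Groups: test compound at 5.0 mg/kg in corn oil (2 mL/kg, n=9), corn-oil vehicle (n=9), or a reference peroxisome proliferator at 7.5 mg/kg/day in water/methylcellulose (n=8). Euthanasia was 3 days (1 day for the reference agent) after the last dose. TBARS were measured fluorometrically in whole liver homogenate.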

Catalase = Catalase activity in liver and uterus; type: in vivo, female Sprague-Dawley rats; conditions: Figure 5
In short: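 Female Sprague-Dawley rats were gavaged once daily, 5 days/week for 21 days, with test compound at 5.0 mg/kg in corn oil (2 mL/kg) or with vehicle. A positive control peroxisome proliferator was given at 7.5 mg/kg/day in water/methylcellulose. H2O2 was added to liver or uterus homogenate in potassium phosphate buffer (pH 7.8), and H2O2 loss at 240 nm was followed for 2 min. Results are milli-k units/mg Lowry protein, compared by ANOVA with Dunnett's test.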

[5] = system: copper zinc superoxide dismutase (CuZnSOD); test: CuZnSOD activity in liver and uterus; type: in vivo, female Sprague-Dawley rats; conditions: Figure 4
Total GPx = Total GPx activity; type: in vivo, female Sprague-Dawley rats; conditions: Figure 6
In short: as §1

[6] = Histopathological evaluation of H&E stained liver and uterus sections; type: in vivo, female Sprague-Dawley rats
[7] = system: Manganese superoxide dismutase (MnSOD); test: MnSOD activity in liver and uterus; type: in vivo, female Sprague-Dawley rats; conditions: Figure 4; for MnSOD activity in the liver, change versus control: ciprofibrate p = 0.07
[8] = rat, in vivo; cited from earlier work
[9] = human blood; ref Kärrman et al., 2006b; cited from earlier work
[10] = sheep; ref Vitayavirasuk and Bowen, 1999; cited from earlier work
[11] = sheep, in vivo; cited from earlier work
[12] = Levels of N-EtFOSE and metabolites in liver and serum; type: in vivo, female Sprague-Dawley rats; conditions: for %TD in Serum (× 10^-3) / %TD in Serum: assuming serum volume of 4.86 mL/100 mg; for Liver: serum ratio: N-EtFOSE-treated female rats, mean
[13] = rat, in vivo; cited from earlier work; remark: listed apart in the source
[14] = percentage of the total N-EtFOSE dose
[15] = percentage of the total N-EtFOSE dose, recovery adjusted

Row | Structure (SMILES) | AOX activity in liver, change versus control (significance) [1] | Increase of peroxisomal AOX activity in liver compared to control [1] [fold] | GSH:GSSG ratio in the liver [2] | GSH:GSSG ratio in the uterus [2] | Survival and clinical signs of toxicity [3] | Ratio of Organ Weight to Body Weight, Spleen ([3]; mean ± SD) | Total SOD activity in the liver, change versus control (total SOD) | Total SOD activity in the uterus, change versus control (total SOD) | GPx-1 activity in the liver, change versus control (GPx-1) | GPx-1 activity in the uterus, change versus control (GPx-1) | TBARS in the liver [4] | Catalase activity in the liver, change versus control (Catalase) | Catalase activity in the uterus, change versus control (Catalase) | CuZnSOD activity in the liver, change versus control [5] | CuZnSOD activity in the uterus, change versus control [5] | Total GPx activity in the liver, change versus control (Total GPx) | Total GPx activity in the uterus, change versus control (Total GPx) | %TD in Serum (× 10^-3) [12, 14] | %TD in Liver [12, 15] [%TD] | Liver: serum ratio [12] | further results
1 | CC(C)(Oc1ccc(C2CC2(Cl)Cl)cc1)C(=O)O (stereo not shown) [Ciprofibrate, reference compound] | significant increase | 300 | Neither N-EtFOSE nor ciprofibrate had an effect | Neither N-EtFOSE nor ciprofibrate had an effect | no clinical findings | 2.5 ± 0.2 % (× 10^-3) | not significant effect | did not significantly alter | significantly decreased | decreased only in the liver | Neither N-EtFOSE nor ciprofibrate had an effect | not significantly altered | did not alter | not significant effect | increased | significantly decreased | significantly decreased | – | – | – | Organ weight, Kidney ([3]; mean ± SD): 1.69 ± 0.05 g; Organ weight, Liver ([3]; mean ± SD): 13 ± 0.97 g; Organ weight, Spleen ([3]; mean ± SD): 0.58 ± 0.04 g; Organ weight, Uterus ([3]; mean ± SD): 0.31 ± 0.06 g; Ratio of Organ Weight to Body Weight, Liver ([3]; mean ± SD): 5.9 ± 0.3 %; Histopathological evaluation of H&E stained liver and uterus slices ([6]; oral 21 days, data not shown): did not reveal pathological changes; MnSOD activity in the liver, change versus control [7]: tended to be increased; MnSOD activity in the uterus, change versus control [7]: significantly decreased
2 | NS(=O)(=O)C(F)(F)C(F)(F)C(F)(F)C(F)(F)C(F)(F)C(F)(F)C(F)(F)C(F)(F)F [FOSA, perfluorooctanesulfonamide] | – | – | – | – | – | – | – | – | – | – | – | – | – | – | – | – | – | 25.3 ± 6.1 (× 10^-3) %TD (× 10^-3) | 0.29 ± 0.06 | – | half-life [8]: approximately 100 hours; mean plasma-to-whole blood ratio [9]: 0.2; plasma-to-whole blood ratio [10]: 0.04; elimination phase half-life [11]: 63.4 h; Kp at 3 days after the last dose ([12]; female, Sprague-Dawley, rat, in vivo): 10.1
3 | O=S(=O)(NCCO)C(F)(F)C(F)(F)C(F)(F)C(F)(F)C(F)(F)C(F)(F)C(F)(F)C(F)(F)F [FOSE, perfluorooctanesulfonamidoethanol] | – | – | – | – | – | – | – | – | – | – | – | – | – | – | – | – | – | 0.07 ± 0.03 (× 10^-3) %TD (× 10^-3) | – | 6.4 | %TD in Liver (× 10^-3) [12, 15]: 0.58 ± 0.35 (× 10^-3) %TD (× 10^-3)
4 | CCN(CC(=O)O)S(=O)(=O)C(F)(F)C(F)(F)C(F)(F)C(F)(F)C(F)(F)C(F)(F)C(F)(F)C(F)(F)F [N-EtFOSAA, N-ethyl perfluorooctanesulfonamidoacetate] | – | – | – | – | – | – | – | – | – | – | – | – | – | – | – | – | – | – | 0.43 ± 0.13 | 1.3 | %TD in Serum [12, 14]: 0.38 ± 0.17 %TD
5 | CCN(CCO)S(=O)(=O)C(F)(F)C(F)(F)C(F)(F)C(F)(F)C(F)(F)C(F)(F)C(F)(F)C(F)(F)F [N-EtFOSE, N-Ethyl perfluorooctanesulfonamidoethanol] | did not reach statistical significance | 16 | Neither N-EtFOSE nor ciprofibrate had an effect | Neither N-EtFOSE nor ciprofibrate had an effect | no clinical findings | 2.7 ± 0.2 % (× 10^-3) | significantly increased | significantly increased | No significant change | no effect | Neither N-EtFOSE nor ciprofibrate had an effect | not significantly altered | significantly increased | significantly increased | significantly increased | No significant change | significant decrease | 0.42 ± 0.20 (× 10^-3) (n=5) %TD (× 10^-3) | – | – | Ratio of Organ Weight to Body Weight, Kidney ([3]; mean ± SD): 6.8 ± 0.4%; Ratio of Organ Weight to Body Weight, Uterus ([3]; mean ± SD): 1.6 ± 0.3%; Doses causing a reduced body weight gain in pregnant rats [13]: > 5 mg/kg body weight/day; Histopathological evaluation of H&E stained liver and uterus slices ([6]; rat, in vivo, po): did not reveal pathological changes; Uncorrected N-EtFOSE level in the liver ([12]; rat, in vivo): c Corrected N-EtFOSE levels in the liver are not reported because of the poor recovery rate (2.5±1%); uncorrected N-EtFOSE levels group were low, with 4.6 ± 4.7 ppb in N-EtFOSE-treated animals and 7.8 ± 1.3 ppb in control animals.; MnSOD activity in the liver, change versus control [7]: significantly increased; MnSOD activity in the uterus, change versus control [7]: only exception
6 | O=S(=O)(O)C(F)(F)C(F)(F)C(F)(F)C(F)(F)C(F)(F)C(F)(F)C(F)(F)C(F)(F)F [PFOS, perfluorooctane sulfonic acid] | – | – | – | – | – | – | – | – | – | – | – | – | – | – | – | – | – | – | 6.23 ± 0.95 | 2.3 | %TD in Serum [12, 14]: 3.86 ± 0.86 %TD; Share of the total N-EtFOSE dose in the serum and liver ([12]; serum plus liver): approximately 9.5±1.2%
